Converted amounts (≈) assume the structure as drawn. The source made the active and inactive calls. No cut-off for these calls is given here.
Columns and labels:
Murine hepatitis virus [1] = assay: Antiviral activity against Murine hepatitis virus-A59 infected in mouse L929 cells assessed as reduction in viral copy pre-infected with cell for 1 hrs followed by compound addition and measured after 48 hrs by RT-qPCR analysis; type: functional, organism-based; conditions: Murine coronavirus
In short: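 L929 cells in DMEM with 10% FBS were washed serum-free at 80% confluence and infected with MHV-A59 at MOI 0.01 for 1 h at 37 °C. Compounds were added at 0.1–100 μmol/L, with DMSO as blank control. After 48 h at 37 °C, the viral M gene in supernatant was measured by qRT-PCR. Percent inhibition was derived from copy number and EC50 from curve fitting.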

Murine hepatitis virus [2] = assay: Potency index, ratio of GS-441524 EC50 to test compound EC50 for antiviral activity against Murine hepatitis virus-A59 infected in mouse L929 cells assessed as reduction in viral copy pre-infected with cell for 1 hrs followed by compound addition and measured after 48 hrs by RT-qPCR analysis; type: functional
[3] = Stability in human plasma assessed as half-life; type: ADME, cell-free
[4] = Solubility of the compound; type: physicochemical
Murine hepatitis virus [5] = assay: Antiviral activity against Murine hepatitis virus-A59 infected in mouse L929 cells assessed as reduction in viral copy upto 200 uM pre-infected with cell for 1 hrs followed by compound addition and measured after 48 hrs by RT-qPCR analysis; type: functional, organism-based
In short: (§1)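 L929 cells in DMEM with 10% FBS were seeded for 24 h to 80% confluence and washed thrice with serum-free medium. Cells were infected with MHV-A59 at MOI 0.01 for 1 h at 37 °C, then compound was added, with DMSO as the blank control. After 48 h at 37 °C, cells and supernatants were taken for qRT-PCR of viral copies. Inhibition was calculated from copy number and fitted for EC50.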

Murine hepatitis virus [6] = assay: Antiviral activity against Murine hepatitis virus-A59 infected in mouse L929 cells assessed as reduction in viral copy pre-infected with cell for 1 hrs followed by compound addition and measured after 48 hrs in the presence of remdesivir by RT-qPCR analysis; type: functional, organism-based; in short: as §1
[7] = Tmax in Sprague-Dawley rat at 25 mg/kg, po administered as single dose and measured at 0.25 to 24 hrs by LC-MS/MS analysis; type: ADME, organism-based; conditions: in vivo, time 0.25-24 hrs
[8] = Cmax in Sprague-Dawley rat at 25 mg/kg, po administered as single dose and measured at 0.25 to 24 hrs by LC-MS/MS analysis; type: ADME, organism-based; set-up: dose 25 mg/kg, time 0.25-24 hrs, route po; conditions: in vivo
[9] = AUC (0 to infinity) in Sprague-Dawley rat at 25 mg/kg, po administered as single dose and measured at 0.25 to 24 hrs by LC-MS/MS analysis; type: ADME, organism-based; set-up: time upper 24 hrs, time lower 0.25 hrs, dose 25 mg/kg, route po; conditions: in vivo
[10] = Oral bioavailability in Sprague-Dawley rat at 25 mg/kg administered as single dose and measured at 0.25 to 24 hrs by LC-MS/MS analysis; type: ADME, organism-based; conditions: in vivo, time 0.25-24 hrs
[11] = Tmax in Sprague-Dawley rat at 5 mg/kg, iv administered as single dose and measured at 0.083 to 24 hrs by LC-MS/MS analysis; type: ADME, organism-based; conditions: in vivo, time 0.083-24 hrs
[12] = Cmax in Sprague-Dawley rat at 5 mg/kg, iv administered as single dose and measured at 0.083 to 24 hrs by LC-MS/MS analysis; type: ADME, organism-based; set-up: dose 5 mg/kg, time 0.083-24 hrs, route iv; conditions: in vivo
[13] = AUC (0 to infinity) in Sprague-Dawley rat at 5 mg/kg, iv administered as single dose and measured at 0.083 to 24 hrs by LC-MS/MS analysis; type: ADME, organism-based; set-up: time upper 24 hrs, dose 5 mg/kg, time lower 0.083 hrs, route iv; conditions: in vivo
Murine hepatitis virus [14] = assay: Antiviral activity against murine hepatitis virus-A59 infected in BALB/c mouse assessed as inhibition of viral replication in liver at 70 mg/kg, po administered once daily one hour post infection and measured after 3 days by qRT-PCR analysis; type: functional, organism-based; conditions: time 3.0 day
In short: (§2)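 SPF male BALB/c mice aged 3–4 weeks were put under isoflurane and inoculated intranasally with 30 μL MHV-A59 (TCID50 = 10−7.125/100 μL) in PBS. Oral dosing once daily in 15% Cremophor EL/82.5% PBS/2.5% DMSO started at 1 hpi and ran for four days; groups had 12 mice. At 3 dpi, 4 mice per group were killed and lung and liver M-gene copies measured by qRT-PCR.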

Murine hepatitis virus [15] = assay: Antiviral activity against murine hepatitis virus-A59 infected in BALB/c mouse assessed as inhibition of viral replication in lungs at 70 mg/kg, po administered once daily one hour post infection and measured after 3 days by qRT-PCR analysis; type: functional, organism-based; conditions: time 3.0 day; in short: as §2
Murine hepatitis virus [16] = assay: Antiviral activity against murine hepatitis virus-A59 infected in BALB/c mouse assessed as reduction in TNF-alpha production in liver at 70 mg/kg, po administered once daily one hour post infection and measured after 3 days by ELISA analysis; type: functional, organism-based; conditions: time 3.0 day
In short: (§3)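 MHV-A59 was inoculated intranasally into male BALB/c mice (30 μL, TCID50 = 10−7.125/100 μL), with oral dosing once daily from 1 hpi for four days. At 3 dpi, 0.1 g lung or liver from 4 mice per group was homogenized in 0.9 mL water at 4 °C and centrifuged. Supernatant IFN-β was read by ELISA; TNF-α, IFN-γ, IL-1β, IL-6 and CXCL10 by multi-analyte kit, with OD 450 nm against standards.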

Murine hepatitis virus [17] = assay: Antiviral activity against murine hepatitis virus-A59 infected in BALB/c mouse assessed as reduction in IL-1beta production in liver at 70 mg/kg, po administered once daily one hour post infection and measured after 3 days by ELISA analysis; type: functional, organism-based; conditions: time 3.0 day; in short: as §3
Murine hepatitis virus [18] = assay: Antiviral activity against murine hepatitis virus-A59 infected in BALB/c mouse assessed as reduction in IL6 production in liver at 70 mg/kg, po administered once daily one hour post infection and measured after 3 days by ELISA analysis; type: functional, organism-based; conditions: time 3.0 day; in short: as §3
Murine hepatitis virus [19] = assay: Antiviral activity against murine hepatitis virus-A59 infected in BALB/c mouse assessed as reduction in IFN-gamma production in liver at 70 mg/kg, po administered once daily one hour post infection and measured after 3 days by ELISA analysis; type: functional, organism-based; conditions: time 3.0 day; in short: as §3
Murine hepatitis virus [20] = assay: Antiviral activity against murine hepatitis virus-A59 infected in BALB/c mouse assessed as reduction in CXCL10 production in liver at 70 mg/kg, po administered once daily one hour post infection and measured after 3 days by ELISA analysis; type: functional, organism-based; conditions: time 3.0 day; in short: as §3
Murine hepatitis virus [21] = assay: Antiviral activity against murine hepatitis virus-A59 infected in BALB/c mouse assessed as reduction in IFN-beta production in liver at 70 mg/kg, po administered once daily one hour post infection and measured after 3 days by ELISA analysis; type: functional, organism-based; conditions: time 3.0 day; in short: as §3
[22] = MRT (0 to infinity) in Sprague-Dawley rat at 25 mg/kg, po administered as single dose and measured at 0.25 to 24 hrs by LC-MS/MS analysis; type: ADME, organism-based; conditions: in vivo, time 0.25-24 hrs
[23] = MRT (0 to infinity) in Sprague-Dawley rat at 5 mg/kg, iv administered as single dose and measured at 0.083 to 24 hrs by LC-MS/MS analysis; type: ADME, organism-based; conditions: in vivo, time 0.083-24 hrs
Murine hepatitis virus [24] = assay: Antiviral activity against murine hepatitis virus-A59 infected in BALB/c mouse assessed as inhibition of viral replication in liver at 100 mg/kg, po administered once daily one hour post infection and measured after 3 days by qRT-PCR analysis; type: functional, organism-based; conditions: time 3.0 day; in short: as §2
Murine hepatitis virus [25] = assay: Antiviral activity against murine hepatitis virus-A59 infected in BALB/c mouse assessed as inhibition of viral titer in liver at 100 mg/kg, po administered once daily one hour post infection and measured after 3 days by qRT-PCR analysis; type: functional, organism-based; conditions: time 3.0 day; in short: as §2
Murine hepatitis virus [26] = assay: Antiviral activity against murine hepatitis virus-A59 infected in BALB/c mouse assessed as inhibition of viral replication in lungs at 100 mg/kg, po administered once daily one hour post infection and measured after 3 days by qRT-PCR analysis; type: functional, organism-based; conditions: time 3.0 day; in short: as §2
Murine hepatitis virus [27] = assay: Antiviral activity against murine hepatitis virus-A59 infected in BALB/c mouse assessed as alleviation of interstitial pneumonia in lungs at 100 mg/kg, po administered once daily one hour post infection and measured after 3 days by H&E staining based analysis; type: functional, organism-based; conditions: time 3.0 day
In short: (§4)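 In male BALB/c mice (3–4 weeks), MHV-A59 was given intranasally (30 μL, TCID50 = 10−7.125/100 μL). Oral dosing once daily in a Cremophor EL/PBS/DMSO vehicle began at 1 hpi and lasted four days. At 3 dpi, lungs and livers from 4 mice per group were fixed in zinc formalin and paraffin-embedded. Sections of about 4 μm were stained with H&E and examined at 200× and 400×.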

Murine hepatitis virus [28] = assay: Antiviral activity against murine hepatitis virus-A59 infected in BALB/c mouse assessed as alleviation of thickened alveolar septa in lungs at 100 mg/kg, po administered once daily one hour post infection and measured after 3 days by H&E staining based analysis; type: functional, organism-based; conditions: time 3.0 day; in short: as §4
Murine hepatitis virus [29] = assay: Antiviral activity against murine hepatitis virus-A59 infected in BALB/c mouse assessed as alleviation of lymphocytes infiltration in lungs at 100 mg/kg, po administered once daily one hour post infection and measured after 3 days by H&E staining based analysis; type: functional, organism-based; conditions: time 3.0 day; in short: as §4
Murine hepatitis virus [30] = assay: Antiviral activity against murine hepatitis virus-A59 infected in BALB/c mouse assessed as alleviation of necrotic debris in lungs at 100 mg/kg, po administered once daily one hour post infection and measured after 3 days by H&E staining based analysis; type: functional, organism-based; conditions: time 3.0 day; in short: as §4
Murine hepatitis virus [31] = assay: Antiviral activity against murine hepatitis virus-A59 infected in BALB/c mouse assessed as reduction in mortality at 100 mg/kg, po administered once daily one hour post infection and measured after 23 days; type: functional, organism-based; conditions: time 23.0 day
In short: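 After intranasal MHV-A59 inoculation (30 μL, TCID50 = 10−7.125/100 μL), 3–4-week-old male BALB/c mice received oral drug or vehicle once daily from 1 hpi for four days, 12 per group. The remaining mice were monitored daily for body weight, clinical signs and death until 23 dpi; survival curves were plotted.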

CC(C(=O)OC[C@H]1O[C@@](C#N)(c2ccc3c(N)ncnn23)[C@H](O)[C@@H]1O)c1cccc(Oc2ccccc2)c1 (stereo not given in full)
EC50 (Murine hepatitis virus [1]): 1.27 µM
Ratio EC50 (Murine hepatitis virus [2]): 8
t1/2 [3]: 169.31 min
solubility [4]: 29 µM (≈ 15 µg/mL)

CCC(CC)COC(=O)[C@H](C)N[P@](=O)(OC[C@H]1O[C@@](C#N)(c2ccc3c(N)ncnn23)[C@H](O)[C@@H]1O)Oc1ccccc1
EC50 (Murine hepatitis virus [1]): 1.82 µM

CC(C)Cc1ccc(C(C)C(=O)O)cc1 (stereo not given) [IBUPROFEN]
Activity (Murine hepatitis virus [5]): inactive
Activity (Murine hepatitis virus [6]): inactive
Tmax [7]: 40.2 min
Cmax [8]: 80.2 µM
AUC [9]: 263 uM.hr/L
F [10]: 78.42%
Tmax [11]: 1.8 min
Cmax [12]: 41.8 µM
AUC [13]: 67.1 uM.hr/L
Activity (Murine hepatitis virus [14]): inactive
Activity (Murine hepatitis virus [15]): inactive
Activity (Murine hepatitis virus [16]): inactive
Activity (Murine hepatitis virus [17]): inactive
Activity (Murine hepatitis virus [18]): inactive
Activity (Murine hepatitis virus [19]): inactive
Activity (Murine hepatitis virus [20]): inactive
Activity (Murine hepatitis virus [21]): inactive

COc1ccc2cc([C@H](C)C(=O)OC[C@H]3O[C@@](C#N)(c4ccc5c(N)ncnn45)[C@H](O)[C@@H]3O)ccc2c1
EC50 (Murine hepatitis virus [1]): 8.65 µM
t1/2 [3]: 181.97 min
solubility [4]: 155 µM (≈ 78 µg/mL)

N#C[C@@]1(c2ccc3c(N)ncnn23)O[C@H](COC(=O)Cc2ccccc2Nc2c(Cl)cccc2Cl)[C@@H](O)[C@H]1O
EC50 (Murine hepatitis virus [1]): 6.4 µM
t1/2 [3]: 191.16 min
solubility [4]: 3.7 µM (≈ 2.11 µg/mL)

CC(C(=O)OC[C@H]1O[C@@](C#N)(c2ccc3c(N)ncnn23)[C@H](O)[C@@H]1O)c1cccc(C(=O)c2ccccc2)c1 (stereo not given in full)
EC50 (Murine hepatitis virus [1]): 4.17 µM
t1/2 [3]: 199.18 min
solubility [4]: 1070 µM (≈ 566 µg/mL)

COc1ccc2c(c1)c(CC(=O)OC[C@H]1O[C@@](C#N)(c3ccc4c(N)ncnn34)[C@H](O)[C@@H]1O)c(C)n2C(=O)c1ccc(Cl)cc1
EC50 (Murine hepatitis virus [1]): 10.1 µM
t1/2 [3]: 170.07 min
solubility [4]: 0.1 µM (≈ 0.0631 µg/mL)

N#C[C@@]1(c2ccc3c(N)ncnn23)O[C@H](CO)C(O)C1O (single isomer, unassigned) [GS-441524]
EC50 (Murine hepatitis virus [1]): 10 µM
Cmax [8]: 7.75 µM
AUC [9]: 22.6 uM.hr/L
MRT [22]: 3.16 h
F [10]: 60.31%
Cmax [12]: 5.67 µM
AUC [13]: 7.51 uM.hr/L
MRT [23]: 1.28 h
Activity (Murine hepatitis virus [24]): Active
Activity (Murine hepatitis virus [25]): Active
Activity (Murine hepatitis virus [26]): Active
Activity (Murine hepatitis virus [27]): inactive
Activity (Murine hepatitis virus [28]): inactive
Activity (Murine hepatitis virus [29]): inactive
Activity (Murine hepatitis virus [30]): inactive
Activity (Murine hepatitis virus [31]): Active
